Reference: PMC2193166 (The Journal of Experimental Medicine, 2000)
One block for each molecule: values may come before it. No end group written: not given here. *: point of attachment. 125I = [125I]*

Legend:
human PMNs = test: Human PMN chemotaxis, 48-well microchamber; type: cell-based
Procedure, shortened: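 Freshly isolated human PMNs were preincubated with vehicle or test compound (10 nM) for 30 min at 37°C and loaded at 5 × 10^4/well into the upper wells of a 48-well chamber fitted with an uncoated 5-μm polycarbonate membrane. The lower wells held peptide (1 nM), test compound, or vehicle (RPMI, 0.1% ethanol). After 60 min at 37°C, migrated cells were Diff-Quik stained and counted by light microscopy. Migration index was chemoattractant over vehicle; three donors.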

PMNs = test: Direct binding of ^125I-labeled MHC binding peptide with PMNs; parameters: species or system human; details: n = 3, data not shown
B/A254 = B/A254 (Homo sapiens, UniProt P25090+Q15722); test: ^3H-LTB4 binding, B/A254-transfected HEK293 cells
ALXR = biological target: T1, ALXR (Homo sapiens, UniProt P25090); details: cited from earlier work
T1 sequence (P25090 1-351): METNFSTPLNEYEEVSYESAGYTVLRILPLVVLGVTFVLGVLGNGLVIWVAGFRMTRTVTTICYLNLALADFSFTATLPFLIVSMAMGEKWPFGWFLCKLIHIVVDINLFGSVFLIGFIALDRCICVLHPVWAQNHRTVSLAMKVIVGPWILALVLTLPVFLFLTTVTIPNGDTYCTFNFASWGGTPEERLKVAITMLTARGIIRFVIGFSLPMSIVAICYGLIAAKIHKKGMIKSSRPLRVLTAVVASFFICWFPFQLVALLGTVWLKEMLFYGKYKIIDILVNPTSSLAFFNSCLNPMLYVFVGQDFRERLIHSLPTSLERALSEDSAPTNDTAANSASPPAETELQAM

specific binding to PMNs (PMNs): nor did it show specific binding
Molecule: ^125I-labeled peptide: MHC binding peptide iodinated at the Tyr residue (MY(125I)FINILTL)
PMN chemotaxis (in words) (human PMNs): did not promote PMN chemotaxis

specific ^3H-LTB4 binding (in words) (B/A254): failed to specifically bind
Molecule: CCCCC/C=C\C[C@@H](O)/C=C/C=C\C=C\[C@@H](O)CCCC(=O)O [^3H-LTB4, [5,6,8,9,11,12, 14,15-^3H]-LTB4]

Molecule: serum amyloid protein A [SAA]
concentration required to evoke responses (ALXR): micromolar
